# High-throughput results (PubChem BioAssay)
# M4 ag = CHRM4 agonism in calcium assay | P08173 | CHO-K1 hM4/Gqi5, Fluo-8 calcium fluorescence; vehicle 0%, full acetylcholine response 100% | activation, % at 3 µM | actives 0.14% (n = 360,000) | AID 624127;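 active = activation above the run mean over all test wells plus 3 SD, cut at about 32% in these data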;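 also: peak over basal fluorescence ratio per well then scaled between controls; 0% = DMSO wells and 100% = acetylcholine at EC100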
# CHRM5 agonist = CHRM5 agonism in calcium assay; P08912; CHO-K1 hM5 cells, Fluo-8 calcium fluorescence; 0% DMSO wells, 100% maximal acetylcholine response; activation, % at 3 µM; actives 0.19% (n = 360,000); AID 624037;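 active = activation above the run's mean over test compounds plus 3 SD, cut at about 23% in these data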;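 also: signal is peak over basal fluorescence ratio across the kinetic read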
# Target sequence (P08912 whole entry, looked up): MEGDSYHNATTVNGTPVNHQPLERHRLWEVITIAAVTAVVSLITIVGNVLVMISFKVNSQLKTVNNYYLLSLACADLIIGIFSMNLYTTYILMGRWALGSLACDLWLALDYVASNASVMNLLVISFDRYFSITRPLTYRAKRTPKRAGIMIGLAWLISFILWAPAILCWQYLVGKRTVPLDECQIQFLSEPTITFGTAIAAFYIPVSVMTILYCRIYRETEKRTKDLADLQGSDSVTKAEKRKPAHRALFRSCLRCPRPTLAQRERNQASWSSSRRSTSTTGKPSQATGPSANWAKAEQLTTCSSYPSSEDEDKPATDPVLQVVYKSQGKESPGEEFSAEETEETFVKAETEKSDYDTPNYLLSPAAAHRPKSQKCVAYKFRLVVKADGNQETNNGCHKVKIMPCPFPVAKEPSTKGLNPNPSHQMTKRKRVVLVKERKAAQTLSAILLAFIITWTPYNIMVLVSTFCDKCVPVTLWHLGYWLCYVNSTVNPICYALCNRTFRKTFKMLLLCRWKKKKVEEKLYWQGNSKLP
# CHRM5 PAM = positive allosteric modulators of human muscarinic M5 receptor; P08912; CHO-K1 hM5, Fluo-8 calcium, ACh EC20 PAM; 0% = ACh EC20, 100% = ACh EC100; activation, % at 3 µM; actives 0.3% (n = 360,000); AID 624038;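 active = activation above the run cutoff, the mean activation of all test compounds plus 3 SD, cut at about 18% in these data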
#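 System: CHO-K1 hM5 cells. Reagent: acetylcholine, EC20 level. Compound dosing: single dose, 3 µM nominal final test concentration. Timing: Post-acetylcholine fluorescence recording 140 s. Detection: Fluo-8 calcium fluorescence. Read-out: % activation, ACh-normalized. Benchmarks: ACh EC20 and EC100 wells. Repeats: singlicate, one well per test compound.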
# CHRM4 antagonist = CHRM4 antagonism in calcium assay; CHO-hM4 cells, ACh EC80, Fluo-8 calcium fluorescence; actives 0.73% (n = 360,000); inhibition, % at 3 µM;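 active = inhibition above its plate's cutoff, the mean inhibition of sample wells plus 3 SD, cut at about 27% in these data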;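 also: 0% = acetylcholine EC80 with DMSO and 100% = DMSO without agonist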
# M4 PAM = potentiates acetylcholine response at human M4 receptor | P08173 | CHO-K1 hM4/Gqi5, Fluo-8 calcium fluorescence, ACh EC20; 0% = ACh EC20, 100% = maximal ACh | activation, % at 3 µM | actives 0.4% (n = 360,000) | AID 624126;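 active = activation above its plate's cutoff, the mean activation of sample wells plus 3 SD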
# M5 antag = antagonists of human muscarinic M5 receptor (CHRM5) | P08912 | CHO-hM5 cells, Fluo-8 calcium fluorescence, ACh EC80 | inhibition, % at 3 µM | actives 0.59% (n = 360,000);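 active = inhibition above a per-plate cutoff, the mean of that plate's test compounds plus 3 SD, cut at about 27% in these data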;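 also: 0% = acetylcholine EC80 with DMSO and 100% = DMSO without agonist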
# The depositor's hits bear a star. Rows were chosen to be rich in hits. Some 1.8% of all compounds tested hit in one or more screens of this group.
SMILES,M4 ag,CHRM5 agonist,CHRM5 PAM,CHRM4 antagonist,M4 PAM,M5 antag
Cc1ccc(O)c(C2=NNC(c3ccc(Cl)cc3)C2)c1 (stereo not given),7.8,14.0,20.6*,2.5,1.1,51.1*
CCOC(=O)CCCCCC(=O)Nc1ccc2c(c1)C(=O)N([C@H](C)CO)C[C@@H](C)[C@H](CN(C)Cc1ccc3c(c1)OCO3)O2,1.8,-11.6,-2.6,3.4,0.3,0.9
FC(F)Sc1ccc(NC(=S)NCC2CCCCC2)cc1,6.9,1.3,-17.1,12.2,-24.2,39.8*
O=C1CCCc2c1nc(-c1ccc(F)cc1)n2O,0.7,4.5,20.5*,8.9,19.9,-11.4
COc1cccc(N(C(=O)c2snc(C(N)=O)c2N)C(C(=O)NCc2ccccc2)c2ccc(O)cc2)c1 (stereo not given),11.6,-0.5,-12.2,6.4,-9.4,30.9*
CC1CCCCCCC1OC(=O)c1ccccc1C(=O)O (stereo not given),0.0,-7.2,-11.1,-2.4,1.5,24.1
N#C/C(=C(\O)c1cc(Cl)sc1Cl)c1nc2ccccc2[nH]1,2.0,-2.9,-2.0,-0.1,-0.4,-5.2
CN(C)CCCN(C(=O)c1ccc(C(=O)c2ccccc2)cc1)c1nc2cc3c(cc2s1)OCCO3,12.1,-6.3,-5.0,-11.4,1.8,28.3*
O=C(O)c1cc([N+](=O)[O-])ccc1NCCCc1ccccc1,3.6,34.6*,-14.9,-1.4,1.6,5.7
CCOC(=O)CC1(NC(=O)c2cc(COc3cccc(OC)c3)on2)CCCCC1,7.8,1.3,-7.2,6.8,-7.7,-3.0
CC(=O)Nc1ccc(NC(=O)c2ccnn2C)cc1,12.1,-3.0,-9.2,3.7,-4.0,18.1
CC(=O)OC(C[N+]1(C)CCCCCC1)c1ccccc1 (stereo not given),0.1,-6.6,-16.5,37.2*,-15.0,27.8*
O=C(COC(=O)COc1ccccc1)Nc1ccc(Br)cc1Br,0.0,1.6,2.7,5.7,1.4,12.1
COc1cccc(C(O)c2nc(-c3ccc(F)c(Cl)c3)cs2)c1 (stereo not given),2.4,-0.5,-0.7,-14.8,-0.8,-2.0
CN1CCN(C2Cc3ccc(F)cc3Sc3cc(F)c(Cl)cc32)CC1 (stereo not given),10.1,-14.8,-20.0,23.5,-12.2,9.9
O=C(CCNc1cccc(F)c1)c1cccc([N+](=O)[O-])c1,1.5,-10.0,-9.2,-14.1,-8.2,7.8
CC(O)(c1ccccc1)c1nc(-c2ccc(S(C)(=O)=O)cc2)cs1 (stereo not given),2.5,-0.2,0.4,5.1,-4.1,1.7
O=C(NCc1ccccc1Cl)C1CCCN(c2ncnc3c2nc2n3CCCCC2)C1 (stereo not given),2.0,-4.7,-2.6,2.0,-0.3,8.2
CCOc1ccc(S(=O)(=O)Nc2cc(S(=O)(=O)N3CCOCC3)ccc2OC)cc1,0.7,-1.0,2.0,13.2,0.8,2.7
Cc1ccc(S(=O)(=O)N2CCCC2)cc1C(=O)NC1CCCCC1,0.9,-2.9,5.5,-0.8,-1.1,-1.9
COCCNCCOc1ccc(C)cc1[N+](=O)[O-],0.6,-2.5,0.7,10.7,-10.0,-9.8
COc1ccc(-c2cn3cccnc3n2)cc1F,0.0,-0.1,18.3*,8.4,1.2,-4.9
CCCNC(=O)C[C@H]1C[C@H]2c3cc(NC(=O)Nc4ccc(F)cc4)ccc3O[C@H]2[C@@H](CO)O1,0.3,2.7,4.9,-3.5,4.2,0.5
COc1c(F)c(F)c(C(=O)Nc2ccccc2N2CCN(C(=O)C(C)C)CC2)c(F)c1F,3.0,1.7,30.6*,-6.5,1.8,26.6
CCN(CC)CCOC(=O)c1ccc(NC(=O)c2ccc(Cl)c(S(=O)(=O)N3CCCCCC3)c2)cc1,4.8,-16.8,-33.4,35.8*,-20.9,36.6*
SMILES,M4 ag,CHRM5 agonist,CHRM5 PAM,CHRM4 antagonist,M4 PAM,M5 antag
CC(=NNC(=O)CSc1nc2ccccc2o1)c1ccco1,0.6,3.7,4.7,-15.7,9.9,-6.2
COc1cc(C(=O)NCCOc2ccc(Cl)cc2)ccc1OCc1c(C)noc1C,4.3,1.8,1.4,-2.3,8.2,10.7
CCCCN1CCC(CN2C(=S)NC[C@@H]2CC(C)C)CC1,0.2,-3.2,-6.3,-12.5,10.0,3.3
S=C(Nc1ccc(Cl)cc1Cl)N1CCOCC1,1.3,1.7,2.9,6.2,21.1*,-5.2
Cc1noc(NS(=O)(=O)c2ccc(NC(=O)/C=C/c3ccc(C(C)C)cc3)cc2)c1C,-0.4,-2.1,-2.3,-2.6,5.4,0.5
CCN1CCN(c2c(/C=C3\SC(=S)N(Cc4ccco4)C3=O)c(C)c(C#N)c(=O)n2C)CC1,20.6,57.4*,-20.0,7.1,-31.9,14.6
CC1CCN(CC[C@H]2CCCN2S(=O)(=O)c2cccc(O)c2)CC1,1.5,-1.3,-9.4,50.6*,-16.5,0.8
CC(C)CC(=NNC(=O)c1ccncc1)c1cc(Cl)ccc1O,40.0*,38.0*,-15.5,-3.8,-2.9,13.1
Cc1ccsc1C(=O)NNC(=O)CCN1CCN(c2ccccc2)CC1,0.4,1.5,1.9,-13.5,22.9*,10.8
CCN(CC)C(=O)N1c2ccccc2Sc2ccccc21,-2.1,-9.5,-5.7,1.5,-3.9,9.4
C=CCNC(=S)Nc1ccc(OC(F)F)c(Cl)c1,18.8,2.5,-13.7,15.4,-5.2,28.6*
CCn1c(NCc2ccccn2)nc2c1c(=O)n(C)c(=O)n2C,2.2,1.8,2.6,-12.2,40.4*,-4.5
CCOc1ccc(S(=O)(=O)Nc2cccc(C(=O)NCC(c3ccccc3)N(C)C)c2)cc1 (stereo not given),16.4,-2.8,-13.9,-11.8,5.0,11.2
Oc1c(N=Nc2ccccn2)ccc2ccccc12,0.6,-7.1,-14.0,34.6*,-0.2,33.2*
N#Cc1cccnc1N1CCN(C(c2ccnc3ccccc23)c2nnnn2-c2ccc3c(c2)OCCO3)CC1 (stereo not given),1.2,-1.9,-9.8,6.1,-3.9,6.6
COc1cc(/C=C2\SC(=S)N(NC(=O)c3ccccc3O)C2=O)ccc1O,32.6*,19.9,-12.5,19.7,-17.6,21.3
COc1ccc(-c2cc3c(c4c2ccn4C)C2CCC3C2)cc1OC (stereo not given),-0.2,-2.0,-2.6,-7.8,2.2,6.8
CS(=O)(=O)c1ccc(Cl)c(NC(=O)COC(=O)c2ccc(F)cc2Cl)c1,0.3,5.2,18.1*,1.9,5.3,-3.6
CC[N+](CC)(CC)CCOc1ccc(/C=C/c2ccccc2)cc1,1.0,-1.3,-18.4,27.4*,-14.3,95.2*
